Reference: publication PMC8788976 (Veterinary Medicine and Science, 2021)

Columns and labels:
[1] = tested on: urate crystal-induced acute arthritis; assay: Single dose arthritis induction study; assay type: in vivo, Beagle dogs
Procedure, shortened: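 Male Beagles (23–36 months, 9–12 kg). Groups: six dogs oral 4 mg/kg on days 0 and 12; three dogs reference coxib 2 mg/kg on days 0 and 14; one dog untreated. Stifle urate crystal injections on days 0 (2 h post-dose), 2, 7, 14 and 21. Blinded scoring before and 0.5–12 h after each injection. Standing plus walking lameness summed as CLS; pain scored on palpation.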

[2] = Single oral dose pharmacokinetic study in Beagle dogs; assay type: in vivo; conditions: for AUC 24h / AUC last / C max: mean ± SD; for T last / T max: median (range)
Procedure, shortened: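 Single oral dose of 1 or 4 mg/kg given as micronised drug in gelatine capsules, followed by 5 ml water; dogs fasted overnight until 4 h post-dose. Jugular blood taken pre-dose, at 0.25–12 h, then daily to day 21. K3-EDTA plasma (2500 g, 15 min, 4°C) stored at −80°C. Parent and pyrazol metabolite measured by SPE then HPLC-MS/MS (celecoxib internal standard). Non-compartmental analysis: Cmax observed; AUC by linear trapezoidal rule; AUCinf extrapolated using the terminal rate constant.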

[3] = Plasma concentrations in the single dose arthritis induction study; assay type: in vivo, Beagle dogs
Procedure, shortened: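 Ten male Beagles (23–36 months, 9–12 kg); six received oral 4 mg/kg on day 0 and again on day 12. Urate crystal suspension injected into the stifle joint on days 0 (2 h post-dose), 2, 7, 14 and 21. Jugular blood taken at each injection time and processed as for plasma PK. Parent and pyrazol metabolite quantified by HPLC-MS/MS.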

[4] = Plasma concentrations in the repeated dose arthritis induction study; assay type: in vivo, Beagle dogs
Procedure, shortened: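 Twelve male Beagles given oral 8 mg/kg on day 0, then 4 mg/kg weekly on days 7, 14 and 21, with stifle urate crystal inductions during the study. Jugular blood taken at time points including each intra-articular injection, and through day 56. Plasma processed as in the PK study. Pyrazol metabolite quantified by SPE then HPLC-MS/MS; values reported as mean ± SD.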

[5] = Population PK model of enflicoxib and pyrazol metabolite; design: species or system Beagle dogs
Procedure, shortened: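 Population PK model built from two sources. Toxicokinetic data: 228 samples from 12 Beagles, days 1 and 28, daily 1 or 4 mg/kg. PK data: 341 parent/metabolite samples from 26 Beagles in the oral PK and two arthritis studies. Structure: two-compartment parent (first-order absorption with lag, first-order elimination) and three-compartment metabolite. Body weight included as covariate. Evaluated by visual predictive check (90% intervals); parameter CIs from non-parametric bootstrap.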

[6] = tested on: urate crystal-induced acute arthritis; assay type: in vivo, Beagle dogs; conditions: plasma level, acute arthritis induction model in dogs
Procedure, shortened: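 Efficacy dataset: 18 enflicoxib-treated dogs from both urate arthritis studies, giving 71 paired observations of plasma parent or pyrazol metabolite level and lameness score taken at the same time. These pairs were linked to the population PK model to define the minimum effective plasma concentration.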

[7] = tested on: COX-2 enzymes isolated from sheep placenta; conditions: ref Wagemakers et al., 2009; cited from earlier work

NS(=O)(=O)c1ccc(-n2nc(C(F)(F)F)cc2-c2ccc(F)cc2)cc1 [mavacoxib]
lameness and pain after induction ([1]; days 0 and 7, mavacoxib 2 mg/kg on days 0 and 14): some degree of lameness and pain
lameness or pain after induction ([1]; days 14 and 21, after second administration on day 14, mavacoxib 2 mg/kg): none or mild lameness or pain

NS(=O)(=O)c1ccc(-n2nc(C(F)(F)F)cc2-c2ccc(F)cc2F)cc1 [Pyrazol metabolite]
AUC 24h ([2]; single oral enflicoxib 1 mg/kg): 1104 ± 502 ng·h/mL
AUC last ([2]; single oral enflicoxib 1 mg/kg): 40,784 ± 10,228 ng·h/ml
C max ([2]; single oral enflicoxib 1 mg/kg): 165.8 ± 48.5 ng/mL
T last ([2]; single oral enflicoxib 1 mg/kg): 480 h
T max ([2]; single oral enflicoxib 1 mg/kg): 132.0 (96–168) h
AUC 24h ([2]; single oral enflicoxib 4 mg/kg): 2647 ± 1322 ng·h/mL
AUC last ([2]; single oral enflicoxib 4 mg/kg): 132,329 ± 33,065 ng·h/ml
C max ([2]; single oral enflicoxib 4 mg/kg): 577.0 ± 203.4 ng/mL
T last ([2]; single oral enflicoxib 4 mg/kg): 480 h
T max ([2]; single oral enflicoxib 4 mg/kg): 132.0 (96–168) h
terminal half-life read from the graphic profile ([2]; single oral enflicoxib 1 or 4 mg/kg, not adequately determinable): around 14 days
plasma concentration ([3]; day 0, single 4 mg/kg enflicoxib, average ± SD): 59 ± 34 ng/mL
plasma concentration ([3]; day 2, single 4 mg/kg enflicoxib, average ± SD): 207 ± 191 ng/mL
plasma concentration ([3]; day 7, single 4 mg/kg enflicoxib, average ± SD): 321 ± 241 ng/mL
plasma concentration ([3]; day 14, after second 4 mg/kg dose on day 12, average ± SD): 492 ± 240 ng/mL
plasma concentration ([3]; day 21, after second 4 mg/kg dose on day 12, average ± SD): 398 ± 172 ng/mL
maximum plasma level ([4]; day 23, 8 mg/kg loading, 4 mg/kg on days 7, 14, 21): 1748 ± 334 ng/mL
plasma level at end of experimental period ([4]; day 56, 28 days after last dose administration): 348 ± 152 ng/mL
CLM/F (θ7), Bootstrap Median ([5]; apparent clearance of pyrazol metabolite, bootstrap): 0.111 L/h
CLM/F (θ7), Value ([5]; apparent clearance of pyrazol metabolite, θ7·(WGT/9.9)^0.75): 0.111 L/h
VM/F (θ4), Value ([5]; central compartment, assumed the same as that of enflicoxib): 6.59 L
VM/F (θ4), Bootstrap Median ([5]; central compartment, bootstrap): 6.60 L
CLM2/F (θ12), Bootstrap Median ([5]; central-deep peripheral, bootstrap): 0.132 L/h
CLMP/F (θ8), Bootstrap Median ([5]; central-shallow peripheral, bootstrap): 13.2 L/h
VM2/F (θ13), Bootstrap Median ([5]; deep peripheral compartment, bootstrap): 13.5 L
VM2/F (θ13), Value ([5]; deep peripheral compartment, θ13·(WGT/9.9)^1.0): 13.4 L
CLM2/F (θ12), Value ([5]; distribution clearance central-deep peripheral, θ12·(WGT/9.9)^0.75): 0.131 L/h
CLMP/F (θ8), Value ([5]; distribution clearance central-shallow peripheral, θ8·(WGT/9.9)^0.75): 13.2 L/h
estimated terminal half-life ([5]; population PK model): 13.8 days
Inter-individual variability on CLM/F, Value ([5]; random parameter, %CV): 31%
Residual variability, Value ([5]; random parameter, %CV): 20%
Inter-individual variability on CLM/F, Bootstrap Median ([5]; random parameter, bootstrap): 31%
Residual variability, Bootstrap Median ([5]; random parameter, bootstrap): 20%
VMP/F (θ9), Bootstrap Median ([5]; shallow peripheral compartment, bootstrap): 29.33 L
VMP/F (θ9), Value ([5]; shallow peripheral compartment, θ9·(WGT/9.9)^1.0): 29.3 L
Minimum Effective Concentration (MEC) [6]: 411 ng/mL
selectivity for COX-2 versus COX-1 [7]: more than 250 fold
